Source: PubChem BioAssay (Johns Hopkins Ion Channel Center)
Shown are actives, neighbours in structure and some others; about 3.5% of the full set was active somewhere.
RGS4 pot: potentiators or activators of RGS4 | HEK293 M3R/inducible RGS4, carbachol calcium flux Fluo4; active compounds read low | B-score at 10 µM | hit rate 0.92% among 310,000 | AID 463111;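 active = B-score of the integrated calcium signal more than 4 SD below the library mean, with starting fluorescence not abnormally high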;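 also: negative B-score means reduced calcium response which marks RGS4 activation or potentiation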
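Test system: HEK293 cells with stable M3R and inducible RGS4; also added: carbachol at ECmax as muscarinic agonist stimulus; schedule: dye loading 30 min 37 °C, buffer rest 30 min RT; technique: kinetic calcium fluorescence imaging with Fluo4-AM dye, 2 µM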
MrgX1 allo act: allosterically activates human MrgX1 receptor signaling | hit rate 0.63% among 310,000 | MrgX1-HEK293, Fluo-4 calcium flux, FDSS; active compounds read high | Q96LB2 | AID 588675 | B-score at 10 µM;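 active = plate-corrected calcium response at least 3 library SD above typical, normal starting fluorescence, not activating the receptor alone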;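 also: compound read alongside a low EC10 to EC30 dose of BAM8-22 agonist; peak minus trough fluorescence over baseline measured at the second addition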
MrgX1 antag: human MrgX1 receptor antagonism, primary screen | Q96LB2 | MRGX1-HEK293 calcium flux, Fluo-4, BAM8-22 antagonism; active compounds read low | hit rate 1.3% among 310,000 | AID 588676 | B-score at 10 µM;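 active = calcium-response B-score plate-corrected more than 3 library SD below zero, starting fluorescence within 5 deviations, no agonist response on first addition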;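 also: peak minus trough fluorescence over baseline after final BAM8-22 challenge near maximal dose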
MrgX1 ag: agonists of human MrgX1 receptor | Q96LB2 | MrgX1-HEK293 cells, Fluo-4 calcium fluorescence, agonist mode; active compounds read high | B-score at 10 µM | hit rate 0.44% among 310,000;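 active = calcium response B-score plate-corrected fluorescence ratio at least 3 library SD, with starting fluorescence B-score inside 5 SD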
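Material: MrgX1-expressing HEK293 cells; input: 15,000 cells per well; doses: test compound given as first of three sequential additions; schedule: overnight plating before 1 h dye loading; technique: Fluo-4 NW calcium-flux fluorescence, kinetic read; evaluation: baseline-normalised fluorescence change ratio, B-scored; control set: plate-wise positive and negative controls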
RGS4 inh: inhibitors of human RGS4; AID 463165; hit rate 0.45% among 310,000; B-score at 10 µM; HEK293 M3R/RGS4 inducible, Fluo-4 calcium flux; active compounds read high; triggered by carbachol at its EC20;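 active = B-score, a plate-corrected calcium signal, over three deviations above library mean, with baseline fluorescence within five deviations of library mean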;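 also: RGS4 expression induced by doxycycline in cells with stable M3 receptor; B-score is computed from the integrated fluorescence ratio over baseline after carbachol; higher B-score means a larger calcium signal and so more RGS4 inhibition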
Target sequence (P49798 whole entry, looked up): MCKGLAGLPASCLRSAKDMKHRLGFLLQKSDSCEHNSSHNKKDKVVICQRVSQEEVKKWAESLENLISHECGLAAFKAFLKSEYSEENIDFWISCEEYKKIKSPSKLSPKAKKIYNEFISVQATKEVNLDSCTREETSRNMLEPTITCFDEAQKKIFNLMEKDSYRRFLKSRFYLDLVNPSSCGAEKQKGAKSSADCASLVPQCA
RGS4 block valid: RGS4 inhibitor validation; shares compounds with RGS4 inh; HEK293 M3R/RGS4, carbachol calcium Fluo-4 fluorescence; carbachol added at its EC20; 0 = buffer wells, 100 = carbachol control; calcium response, % at 10 µM; hit rate 65% among 1,700;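 active = duplicate-averaged calcium response above the buffer-only control mean plus 5 SD of those controls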;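 also: integrated fluorescence ratio F max minus min over baseline F0; higher response in RGS4-induced cells means RGS4 inhibition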
M3R Ca ctr: counter-screen for RGS4 inhibitors: effect in non-induced cells; HEK293 M3R non-induced, carbachol calcium Fluo-4; submaximal (EC20) carbachol stimulus; buffer wells 0%, carbachol control wells 100%; shares compounds with RGS4 inh; hit rate 20% among 1,900; AID 493000; activity (percent), % at 10 µM; call rule not given here;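 also: RGS4 induction absent so cells express M3R without RGS4; higher means more calcium signal and flags a non-specific hit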
RGS4 inh ctr2: second RGS4 inhibitor counter-screen in uninduced cells lacking carbachol; shares compounds with RGS4 inh; HEK293 M3R/RGS4 non-induced, Fluo-4 calcium, no carbachol; normalised: buffer wells 0%, carbachol wells 100%; calcium response (agonist-mode artifact), % at 10 µM; hit rate 22% among 1,900; AID 493001;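 active = duplicate-averaged calcium rise in uninduced cells above buffer wells' mean plus 5 SD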
Active calls of the source: *; i = inactive; x = not tested or not shown.

SMILES	RGS4 pot	MrgX1 allo act	MrgX1 antag	MrgX1 ag	RGS4 inh	RGS4 block valid	M3R Ca ctr	RGS4 inh ctr2
O/N=C/c1cn(-c2ccccc2)nc1-c1ccc2c(c1)OCCO2	i	i	i	i	i	x	x	x
Cc1cc(C)cc(N(C(=O)c2csnn2)C(C(=O)NC2CCCC2)c2cccnc2)c1 (stereo unspecified)	i	i	i	i	i	x	x	x
COc1cc(/C=C2\S/C(=N/S(=O)(=O)Cc3ccccc3)NC2=O)c([N+](=O)[O-])cc1OC	i	i	i	i	i	i	i	i
CCCOc1ccc(/C=c2\sc3ncnn3c2=O)cc1	i	i	i	i	5.8*	9.0%*	49%*	14%*
COCC(=O)N1CCC(Oc2ccc(C(=O)N3CCCCC3COC)cc2)CC1 (stereo unspecified)	i	i	i	i	i	x	x	x
O=C(Nc1ccccc1)C1=C(c2ccccc2)S(=O)(=O)CCS1(=O)=O	i	x	x	x	23*	47%*	i	i
Cc1ccc(C(C[N+](=O)[O-])Sc2ccc(N)cc2)cc1 (stereo unspecified)	i	i	i	33*	14*	28%*	i	i
CC(C)(CO)NCC(O)COc1ccc2c(c1)CCC2 (stereo unspecified)	i	i	i	i	i	x	x	x
O=S(=O)(Nc1ccc(O)c2ccccc12)c1cccs1	i	i	i	i	8.1*	37%*	i	i
COc1cc2cc(/C=C/C(=O)c3ccco3)c(Cl)nc2cc1OC	i	i	i	i	8.1*	16%*	i	20%*
CC(OC(=O)c1ccc(Cl)nc1)C(=O)NC1(C#N)CCCCC1 (stereo unspecified)	i	i	i	i	i	x	x	x
CCn1c2ccccc2c2cc(/C=N/NC(=O)c3cc(O)cc(O)c3)ccc21	i	i	i	i	9*	42%*	31%*	i
CCCN(C(=O)Cn1c(C(F)(F)F)nc2ccccc21)C1CCS(=O)(=O)C1 (stereo unspecified)	i	i	i	i	i	x	x	x
Cc1ccccc1OCC(=O)NNC(=O)c1ccc2c(=O)n3c(nc2c1)CCC3	i	i	i	i	i	x	x	x
COc1ccc(/C=C2\C(=O)ON=C2c2ccccc2)cc1OC	i	i	i	i	i	x	i	8.5%*
CCOC(=O)N1CCN(Cc2cn[nH]c2-c2ccc(-c3ccccc3)cc2)CC1	i	i	i	i	6.4*	5.5%*	i	i
N=c1oc2cc(O)ccc2cc1C(=O)Nc1ccc(Cl)cc1	i	i	i	i	i	x	x	x
CNC(=O)c1[nH]cnc1C(=O)Nc1ccccn1	i	i	i	i	i	i	i	i
CCc1ccc(N2C(=O)CC(Cn3nc(C)cc3C)C2=O)cc1 (stereo unspecified)	i	i	i	i	i	x	x	x
COc1cc2c(cc1OC)-c1cc(Nc3ccc(F)cc3)nc(=O)n1CC2	i	i	i	i	i	i	i	i
CC(=O)N1CCN(c2ccc(NC(=O)c3ccc([N+](=O)[O-])cc3Cl)cc2)CC1	i	i	i	i	i	x	x	x
